In brackets after ≈: the same amount, converted by molar mass. Values belong to the molecule of their own block, whether it stands above or below them. Activity calls are given as the source filed them. No cut-off for these calls is given here.
Key:
[1] = Half life in mouse liver microsomes; assay type: ADME
[2] = Half life in simulated gastric fluid at pH 1.2; assay type: ADME
How it was run: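 Stability in simulated gastric fluid containing 800000 Units/L pepsin at pH 1.2; half-life reported.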

CYP2C9 = CYP2C9 (Homo sapiens, UniProt P11712); assay: Inhibition of CYP2C9 (unknown origin) at 10 uM; assay type: ADME
[3] = test system: Trichophyton mentagrophytes; assay: Fungicidal activity against Trichophyton mentagrophytes B70554; assay type: functional, organism-based
How it was run: (§1)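 Inoculum of 10^3 CFU in RPMI-MOPS added to prediluted compound, highest concentration 64 µM. Growth read by resazurin fluorescence (ex 550, em 590 nm). IC50 is 50% growth inhibition versus untreated controls. Three independent replicates.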

Nakaseomyces glabratus = assay: Antifungal activity against Candida glabrata BG2 after 24 hrs; assay type: functional
How it was run: (§2)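 Overnight YPD cultures diluted in PBS (1/200 for C. albicans, 1/400 for C. glabrata). Cells treated with compound, or 2.5% DMSO as solvent control, for 24 h at 37 °C. CFUs then counted; MFC is the concentration giving 99% killing of the inoculum.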

[4] = Apparent permeability from apical to basolateral side in human Caco2 cells; assay type: ADME, cell-based; conditions: Caco-2
Candida albicans [5] = assay: Antifungal activity against Candida albicans SC5314 infected in BALB/c mouse assessed as reduction in reduction in fungal load in kidney at 10 mg/kg/day, ip for 5 days relative to vehicle-treated control; assay type: functional, organism-based
How it was run: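 BALB/c mice given cyclophosphamide 100 mg/kg at 4 days and 24 h before infection and at 3 days after. Infected IV with 2×10^3 SC5314 cells in saline. Dosed IP daily for 5 days from 16 h post-infection, in DMSO/0.5% methylcellulose (5/95). Organs taken on day 7, homogenized and plated on BHI agar (18 h, 37 °C). CFU/g compared with vehicle.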

Aspergillus fumigatus = assay: Antifungal activity against Aspergillus fumigatus CBS 117202 after 24 hrs by two-fold dilution method; assay type: functional; conditions: CBS 117202, 24 h
How it was run: (§3)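 Spores at 2×10^4 spores/mL in potato dextrose broth, incubated with a 2-fold compound dilution series for 24 h at 25 °C. Growth read by microspectrophotometry of the liquid cultures. MIC taken as the lowest concentration inhibiting fungal growth.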

Sporothrix schenckii = assay: Fungicidal activity against Sporothrix schenckii B62482; assay type: functional, organism-based; how it was run: as §1
[6] = Half life in simulated intestinal fluid […]; assay type: ADME
[7] = Plasma protein binding in human; assay type: ADME, cell-free; conditions: read-out: PPB (converted)
Candida albicans [8] = assay: Antifungal activity against Candida albicans SC5314 after 24 hrs; assay type: functional; how it was run: as §2
CYP3A4 = CYP3A4 (Homo sapiens, UniProt P08684); assay: Inhibition of CYP3A4 (unknown origin) at 10 uM; assay type: ADME
Aspergillus flavus = assay: Antifungal activity against Aspergillus flavus CBS111.45 after 24 hrs by two-fold dilution method; assay type: functional; conditions: CBS111.45, 24 h; how it was run: as §3
CYP1A2 = molecular target: T1, CYP1A2 (Homo sapiens, UniProt P05177); assay: Inhibition of CYP1A2 (unknown origin) at 10 uM; assay type: ADME
T1 sequence (P05177 whole entry): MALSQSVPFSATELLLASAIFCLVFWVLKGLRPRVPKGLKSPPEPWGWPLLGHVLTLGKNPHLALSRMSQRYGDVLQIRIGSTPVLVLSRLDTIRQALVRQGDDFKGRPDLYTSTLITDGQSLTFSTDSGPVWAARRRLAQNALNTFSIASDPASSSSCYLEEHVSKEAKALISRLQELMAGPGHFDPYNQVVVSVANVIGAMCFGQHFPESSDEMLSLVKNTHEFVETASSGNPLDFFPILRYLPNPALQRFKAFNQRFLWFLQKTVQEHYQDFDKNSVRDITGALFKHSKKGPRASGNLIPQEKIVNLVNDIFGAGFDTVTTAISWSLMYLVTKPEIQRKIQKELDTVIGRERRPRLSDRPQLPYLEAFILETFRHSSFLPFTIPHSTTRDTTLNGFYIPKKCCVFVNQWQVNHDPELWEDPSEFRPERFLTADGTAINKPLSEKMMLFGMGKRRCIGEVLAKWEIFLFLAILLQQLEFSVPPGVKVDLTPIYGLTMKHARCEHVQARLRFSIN

[9] = Half life in human liver microsomes; assay type: ADME
[10] = Cytotoxicity against human MRC5 SV2 cells after 72 hrs by fluorescence assay; assay type: cell-based
How it was run: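 MRC-5 SV2 cells (10^4/well) grown in MEM with L-glutamine, NaHCO3 and 5% FCS. Incubated with compound 72 h at 37 °C, 5% CO2, then resazurin added for 24 h. Fluorescence read at ex 530, em 590 nm.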

Microsporum canis = assay: Fungicidal activity against Microsporum canis B68128; assay type: functional; how it was run: as §1
Trichophyton rubrum = assay: Fungicidal activity against Trichophyton rubrum B68183; assay type: functional, organism-based; how it was run: as §1
hERG (KCNH2) = hERG (KCNH2) (Homo sapiens, UniProt Q12809); assay: Inhibition of human ERG channel at 10 uM
[11] = Drug metabolism in mouse liver microsomes at 10 uM after 90 mins by LC-MS/MS analysis; assay type: ADME; conditions: 1.5 h
CYP2D6 = CYP2D6 (Homo sapiens, UniProt P10635); assay: Inhibition of CYP2D6 (unknown origin) at 10 uM; assay type: ADME
[12] = Half life in human plasma; assay type: ADME, cell-free
CYP2C19 = CYP2C19 (Homo sapiens, UniProt P33261); assay: Inhibition of CYP2C19 (unknown origin) at 10 uM; assay type: ADME
[13] = Kinetic solubility of the compound at pH 7.4; assay type: physicochemical; conditions: buffer, read-out: Kinetic_solubility
[14] = Apparent permeability from basolateral to apical side in human Caco2 cells; assay type: ADME, cell-based; conditions: Caco-2
[15] = Half life in mouse plasma; assay type: ADME, cell-free

CYP2C19, sequence (P33261 whole entry): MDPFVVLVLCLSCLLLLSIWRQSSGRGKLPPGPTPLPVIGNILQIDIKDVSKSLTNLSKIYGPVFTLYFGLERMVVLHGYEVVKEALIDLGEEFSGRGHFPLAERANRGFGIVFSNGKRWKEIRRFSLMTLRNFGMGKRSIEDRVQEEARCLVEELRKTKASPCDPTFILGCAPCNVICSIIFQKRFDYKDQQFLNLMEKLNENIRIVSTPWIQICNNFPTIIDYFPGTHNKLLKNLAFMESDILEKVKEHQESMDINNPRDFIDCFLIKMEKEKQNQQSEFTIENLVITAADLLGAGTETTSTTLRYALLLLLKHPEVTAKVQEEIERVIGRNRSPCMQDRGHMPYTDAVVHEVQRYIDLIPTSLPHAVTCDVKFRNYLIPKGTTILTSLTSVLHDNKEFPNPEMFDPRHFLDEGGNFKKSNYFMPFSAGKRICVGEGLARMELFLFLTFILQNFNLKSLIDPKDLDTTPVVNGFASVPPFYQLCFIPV
CYP3A4, sequence (P08684 whole entry): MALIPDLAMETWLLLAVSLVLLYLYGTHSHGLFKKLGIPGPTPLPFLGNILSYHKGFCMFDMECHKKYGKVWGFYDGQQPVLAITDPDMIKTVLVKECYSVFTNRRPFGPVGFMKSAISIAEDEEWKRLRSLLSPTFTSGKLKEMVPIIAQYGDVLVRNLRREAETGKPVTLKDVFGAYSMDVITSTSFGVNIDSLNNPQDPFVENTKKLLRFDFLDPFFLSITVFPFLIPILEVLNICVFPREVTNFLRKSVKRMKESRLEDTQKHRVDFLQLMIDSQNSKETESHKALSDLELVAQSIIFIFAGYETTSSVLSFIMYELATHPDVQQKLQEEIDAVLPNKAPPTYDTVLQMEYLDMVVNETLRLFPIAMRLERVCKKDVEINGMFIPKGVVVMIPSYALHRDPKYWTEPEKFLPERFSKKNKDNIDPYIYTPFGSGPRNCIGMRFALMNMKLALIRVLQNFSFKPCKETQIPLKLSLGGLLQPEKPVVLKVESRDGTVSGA
CYP2C9, sequence (P11712 whole entry): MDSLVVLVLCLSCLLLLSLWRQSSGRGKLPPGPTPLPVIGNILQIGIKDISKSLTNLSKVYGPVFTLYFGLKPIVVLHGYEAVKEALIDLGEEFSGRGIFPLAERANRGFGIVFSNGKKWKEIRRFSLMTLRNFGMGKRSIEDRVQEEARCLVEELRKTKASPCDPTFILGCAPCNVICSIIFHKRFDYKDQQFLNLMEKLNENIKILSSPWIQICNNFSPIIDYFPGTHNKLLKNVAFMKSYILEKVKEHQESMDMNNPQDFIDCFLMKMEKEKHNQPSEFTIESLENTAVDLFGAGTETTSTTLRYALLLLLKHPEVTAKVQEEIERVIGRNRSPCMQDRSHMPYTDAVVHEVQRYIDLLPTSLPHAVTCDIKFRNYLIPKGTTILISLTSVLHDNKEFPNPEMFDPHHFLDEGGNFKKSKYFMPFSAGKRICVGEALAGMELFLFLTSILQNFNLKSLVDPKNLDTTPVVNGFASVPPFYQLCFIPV
hERG (KCNH2), sequence (Q12809 whole entry): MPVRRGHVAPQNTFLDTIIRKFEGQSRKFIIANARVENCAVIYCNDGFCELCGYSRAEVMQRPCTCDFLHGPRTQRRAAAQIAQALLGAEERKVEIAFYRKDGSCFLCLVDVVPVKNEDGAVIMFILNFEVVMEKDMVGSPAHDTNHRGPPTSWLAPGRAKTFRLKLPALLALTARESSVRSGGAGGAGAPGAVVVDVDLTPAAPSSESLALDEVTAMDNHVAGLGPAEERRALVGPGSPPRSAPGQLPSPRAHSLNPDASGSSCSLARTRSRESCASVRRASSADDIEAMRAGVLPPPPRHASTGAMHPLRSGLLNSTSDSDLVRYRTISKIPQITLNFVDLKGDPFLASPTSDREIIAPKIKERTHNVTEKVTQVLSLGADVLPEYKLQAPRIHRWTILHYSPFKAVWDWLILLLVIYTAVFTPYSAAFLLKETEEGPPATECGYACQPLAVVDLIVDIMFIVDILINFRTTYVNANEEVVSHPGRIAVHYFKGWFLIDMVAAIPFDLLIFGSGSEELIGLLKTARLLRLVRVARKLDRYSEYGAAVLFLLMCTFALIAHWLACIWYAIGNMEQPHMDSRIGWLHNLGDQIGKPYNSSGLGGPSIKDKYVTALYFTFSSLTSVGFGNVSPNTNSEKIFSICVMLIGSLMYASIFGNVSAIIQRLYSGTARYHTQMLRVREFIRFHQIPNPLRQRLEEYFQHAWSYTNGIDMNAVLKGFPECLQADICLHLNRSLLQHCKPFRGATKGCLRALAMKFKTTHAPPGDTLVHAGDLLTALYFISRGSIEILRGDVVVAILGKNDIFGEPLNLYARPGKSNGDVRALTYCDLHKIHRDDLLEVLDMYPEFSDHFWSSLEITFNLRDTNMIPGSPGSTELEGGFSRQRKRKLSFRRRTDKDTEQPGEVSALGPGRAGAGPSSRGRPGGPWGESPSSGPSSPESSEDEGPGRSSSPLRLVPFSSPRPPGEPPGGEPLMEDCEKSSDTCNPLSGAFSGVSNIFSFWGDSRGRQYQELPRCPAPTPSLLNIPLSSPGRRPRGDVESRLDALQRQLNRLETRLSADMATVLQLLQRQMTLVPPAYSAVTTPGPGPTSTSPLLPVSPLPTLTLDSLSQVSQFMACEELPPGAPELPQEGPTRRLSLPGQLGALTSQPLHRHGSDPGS
CYP2D6, sequence (P10635 whole entry): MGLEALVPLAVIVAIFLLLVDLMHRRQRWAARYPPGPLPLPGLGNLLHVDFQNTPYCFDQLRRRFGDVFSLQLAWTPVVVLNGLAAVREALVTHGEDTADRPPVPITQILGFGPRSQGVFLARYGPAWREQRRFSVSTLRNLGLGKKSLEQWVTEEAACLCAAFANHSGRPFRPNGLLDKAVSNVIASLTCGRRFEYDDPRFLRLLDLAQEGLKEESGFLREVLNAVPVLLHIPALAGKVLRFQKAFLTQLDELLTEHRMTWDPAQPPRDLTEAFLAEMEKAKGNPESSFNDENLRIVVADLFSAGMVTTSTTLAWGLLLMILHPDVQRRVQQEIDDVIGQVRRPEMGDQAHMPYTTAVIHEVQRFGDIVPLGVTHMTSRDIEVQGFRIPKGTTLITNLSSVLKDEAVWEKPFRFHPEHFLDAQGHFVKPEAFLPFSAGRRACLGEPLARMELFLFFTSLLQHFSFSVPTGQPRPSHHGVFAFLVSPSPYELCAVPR

half-life [1]: 6 min
half-life [2]: > 240 min
inhibition at 10 µM (CYP2C9): < 40%
Papp A→B [4]: 65 ×10⁻⁶ cm/s
MIC (Aspergillus fumigatus): 1.6 µg/mL (≈ 4.81 µM)
half-life [6]: > 240 min
fraction unbound [7]: 0.061
inhibition at 10 µM (CYP3A4): < 40%
MIC (Aspergillus flavus): 12.5 µg/mL (≈ 37.6 µM)
inhibition at 10 µM (CYP1A2): < 40%
half-life [9]: 29 min
Drug metabolism [11]: metabolite_detected
inhibition at 10 µM (CYP2D6): < 40%
half-life [12]: > 240 min
inhibition at 10 µM (CYP2C19): < 40%
solubility kinetic [13]: 50 µM (≈ 16.6 µg/mL)
Papp B→A [14]: 35 ×10⁻⁶ cm/s
Compound: CCN1CC(C)(C)OC(=O)C1CC(=O)Nc1ccc(C(C)C)cc1 (stereo unspecified)
IC50 [3]: 10.6 µg/mL (≈ 31.9 µM)
MFC99 (Nakaseomyces glabratus): 25 µg/mL (≈ 75.2 µM)
Activity (Candida albicans [5]): Active
IC50 (Sporothrix schenckii): 11.8 µg/mL (≈ 35.5 µM)
MFC99 (Candida albicans [8]): 12.5 µg/mL (≈ 37.6 µM)
CC50 at 72 h [10]: > 20 µg/mL
IC50 (Microsporum canis): 6.6 µg/mL (≈ 19.9 µM)
IC50 (Trichophyton rubrum): 6.3 µg/mL (≈ 19 µM)
inhibition at 10 µM (hERG (KCNH2)): 11%

half-life [12]: 31 min
Compound: CCN1C[C@@H](c2ccccc2)OC(=O)C1CC(=O)Nc1ccc(C(C)C)cc1 (stereo partly specified)
MFC99 (Candida albicans [8]): 12.5 µg/mL (≈ 32.9 µM)

MIC (Aspergillus fumigatus): 3.1 µg/mL (≈ 9.03 µM)
MIC (Aspergillus flavus): 25 µg/mL (≈ 72.8 µM)
Compound: CCN1CC(C)(C)OC(=O)C1CC(=O)Nc1ccc2c(ccn2C)c1 (stereo unspecified)
IC50 [3]: 11 µg/mL (≈ 32 µM)
MFC99 (Nakaseomyces glabratus): 50 µg/mL (≈ 146 µM)
IC50 (Sporothrix schenckii): 10 µg/mL (≈ 29.1 µM)
MFC99 (Candida albicans [8]): 12.5 µg/mL (≈ 36.4 µM)
CC50 at 72 h [10]: > 20 µg/mL
IC50 (Microsporum canis): 6.2 µg/mL (≈ 18.1 µM)
IC50 (Trichophyton rubrum): 11 µg/mL (≈ 32 µM)

MIC (Aspergillus fumigatus): 12.5 µg/mL (≈ 41.1 µM)
half-life [15]: 32 min
half-life [12]: 22 min
Compound: CCN1CCOC(=O)C1CC(=O)Nc1ccc(C(C)C)cc1 (stereo unspecified)
MFC99 (Nakaseomyces glabratus): 12.5 µg/mL (≈ 41.1 µM)
MFC99 (Candida albicans [8]): 12.5 µg/mL (≈ 41.1 µM)

half-life [12]: 57 min
Compound: CCN1C[C@H](C)OC(=O)C1CC(=O)Nc1ccc(C(C)C)cc1 (stereo partly specified)
MFC99 (Candida albicans [8]): 12.5 µg/mL (≈ 39.3 µM)

Compound: CCN1CC(C)(C)OC(=O)C1CC(=O)Nc1ccnn1C (stereo unspecified)
MFC99 (Candida albicans [8]): >50 µg/mL

Compound: CCN1CC(CC)(CC)OC(=O)C1CC(=O)Nc1ccc(C(C)C)cc1 (stereo unspecified)
MFC99 (Candida albicans [8]): >25 µg/mL
